In data set [1] the test system is Trypanosoma cruzi. Kind of data set: Antitrypanosomal activity against Trypanosoma cruzi trypomastigotes measured after 24 hrs by resazurin dye based assay. In kind it is functional, organism-based. The method in brief:
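Cell-derived trypomastigotes, 1 × 10^6/well, exposed 24 h at 37 °C; viability by resazurin read at 570 nm; benznidazole as standard; IC50 calculated.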
On the technique in general: Resazurin is reduced to fluorescent resorufin, in cell work by metabolically active cells.

Data set [2] has as its system Trypanosoma cruzi. Kind of data set: Antitrypanosomal activity against Trypanosoma cruzi amastigotes infected in peritoneal macrophages (unknown origin) measured after 48 hrs by resazurin dye based assay. Format: functional, organism-based.
The nature of data set [3]: Cytotoxicity against mouse L929 cells measured after 48 hrs by MTT assay. In kind it is cell-based. The method, boiled down:
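NCTC clone L929 cells, 6 × 10^4/well, incubated with compound 48 h at 37 °C; viability by MTT at 570 nm; CC50 taken as 50% cytotoxic concentration; highest concentration 200 μM.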
A general note: Tetrazolium assays rely on reduction of a dye to a coloured formazan, in cell work by metabolically active cells.

A short description of data set [4]: Selectivity index, ratio of CC50 for mouse L929 cells to IC50 for Trypanosoma cruzi trypomastigotes. The note with it: read-out: Ratio CC50/IC50. Format: toxicity. The method in brief: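 Ratio of the mammalian CC50 (L929, MTT, 48 h) to the IC50 against trypomastigotes (resazurin, 24 h).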
Data set [5] can be described thus: Selectivity index, ratio of CC50 for mouse L929 cells to IC50 for Trypanosoma cruzi amastigotes infected in peritoneal macrophages (unknown origin). The note with it: read-out: Ratio CC50/IC50. Format: toxicity. The method in brief: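 Ratio of the L929 CC50 (MTT, 48 h) to the intracellular amastigote IC50 (infected peritoneal macrophages, 48 h).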
The test system of data set [6] is Trypanosoma cruzi. Kind of data set: Antitrypanosomal activity against Trypanosoma cruzi amastigotes infected in peritoneal macrophages (unknown origin) assessed as elimination of parasite at 100 uM by optical microscopic analysis. In kind it is functional, organism-based. The method in brief:
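Peritoneal macrophages infected with T. cruzi trypomastigotes (ratio 10:1) and treated at 100 μM. Infected untreated macrophages served as control. Parasite clearance was judged by optical microscopy at 1000× magnification.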

Data set [7] deals with Trypanosoma cruzi. Kind of data set: Disruption of plasma membrane integrity in Trypanosoma cruzi trypomastigotes at antitrypanosomal IC50 measured after 120 mins by Sytox green dye based fluorescence assay. Format: functional, organism-based. The method in brief:
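Trypomastigotes (2 × 10^6/well) with 1 μM SYTOX Green, compound at IC50, fluorescence followed 120 min at ex 485/em 520 nm; 0.5% Triton X-100 gives maximal permeabilization; compound background and DMSO controls; duplicates, at least two independent assays.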

The test system of data set [8] is Trypanosoma cruzi. Kind of data set: Induction of plasma membrane electric potential depolarization in Trypanosoma cruzi trypomastigotes at antitrypanosomal IC50 measured after 60 mins by DiSBAC2(3) dye based flow cytometry. Format: functional, organism-based. The method in brief:
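Trypomastigotes (2 × 10^6/well) exposed at IC50 for 60 min at 37 °C, then 0.2 μM DiSBAC2(3) added and read by flow cytometry; gramicidin D 0.5 μg/mL defined 100%, untreated 0%; at least two independent assays in duplicate.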

Data set [9] deals with Trypanosoma cruzi. Kind of data set: Induction of reactive oxygen species generation in Trypanosoma cruzi trypomastigotes at antitrypanosomal IC50 measured after 60 to 120 mins by H2DCFDA dye based fluorescence assay. In kind it is organism-based. The note with it: in vitro. The method in brief: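 Trypomastigotes incubated with compound at IC50 for 60 and 120 min, then 20 μM H2DCFDA 15 min at 37 °C; fluorescence ex 485/em 520 nm; 10 mM sodium azide positive control, untreated negative; compound background and DMSO controls.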

Data set [10] concerns Trypanosoma cruzi. Kind of data set: Induction of mitochondrial membrane potential depolarization in Trypanosoma cruzi trypomastigotes at antitrypanosomal IC50 measured after 2 hrs by JC1 dye based flow cytometry. In kind it is functional, organism-based. In general terms: In flow cytometry, cells or beads pass a laser one at a time.
Data set [11] deals with Trypanosoma cruzi. Kind of data set: Induction of mitochondrial membrane potential depolarization in Trypanosoma cruzi trypomastigotes at antitrypanosomal IC50 measured after 2 hrs by DAPI/Mito tracker red dye based fluorescence microscopic analysis. In kind it is functional, organism-based. The method, boiled down:
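Treated trypomastigotes costained with 10 μM DAPI and 1 μM MitoTracker Red CM-H2XROS, 30 min at 37 °C in the dark, then fluorescence microscopy; CCCP positive control, untreated parasites as reference.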

Setting [12] is: Trypanosoma cruzi, 24 h, read-out: IC50.
[13] abbreviates: Trypanosoma cruzi, 48 h, read-out: IC50.

As usually defined, the IC50 is the concentration needed to halve the response being measured. Usually CC50 stands for the concentration that lowers cell viability or growth by half. Higher therefore signals lower toxicity to the cells.

Active and inactive are the calls of the source. The rule behind the calls is not given here. Some results are limits rather than exact numbers.

With `CCCCCCCCCCCCCCCCCC(=O)O` [STEARIC ACID], the IC50 entry in the data set with Trypanosoma cruzi [1] and in the data set with Trypanosoma cruzi [2] was “Not Active” in each case.
For the molecule `CCCCCCCCC#CCCCCCCCC(=O)O`, the IC50 is 27.6 µM in the data set on Trypanosoma cruzi [1] (setting [12]) and “Not Active” with Trypanosoma cruzi [2]. The CC50 at 48 h in [3] was above 200 µM. Besides, the selectivity ratio in data set [4] was above 7.2.
For `C=CCCCCCCC#CCCCCCCCCCCC1=C(O)[C@@H](C)OC1=O`, the results for the IC50 in the data set on Trypanosoma cruzi [1] (setting [12]) and in the data set with Trypanosoma cruzi [2] (setting [13]) were 3.6 µM and 27.7 µM, respectively. The molecule also showed a CC50 at 48 h in data set [3] above 200 µM. In addition, the selectivity ratio in data set [4] was above 55.6; in data set [5], above 7.2. Also, the result in the data set on Trypanosoma cruzi [6], with Trypanosoma cruzi [8], with Trypanosoma cruzi [10] and in the data set on Trypanosoma cruzi [11] was Active. The result with Trypanosoma cruzi [7] was inactive. For the same molecule, the Activity result in the data set with Trypanosoma cruzi [9] is listed as “Non-Toxic”.
As for `O=C(Cn1ccnc1[N+](=O)[O-])NCc1ccccc1` [BENZNIDAZOLE], the IC50 with Trypanosoma cruzi [1] (setting [12]) came out at 5.5 µM; with Trypanosoma cruzi [2] (setting [13]) it was 18.7 µM.
`CCCCCCCCCCCCCCCCCCCC[C@@H]1C(=O)O[C@H](C)[C@@H]1O`: the IC50 entry in the data set on Trypanosoma cruzi [1] and in the data set on Trypanosoma cruzi [2] was “Not Active” in each case.
`C=CCCCCCCC#CCCCCCCCCCC[C@@H]1C(=O)O[C@H](C)[C@@H]1O`: the IC50 was 7.8 µM in the data set with Trypanosoma cruzi [1] (setting [12]) and 58.3 µM in the data set with Trypanosoma cruzi [2] (setting [13]). Further, in data set [3], the 50% cytotoxic concentration (CC50) at 48 h is above 200 µM. For the same molecule, the selectivity ratio is above 25.6 in data set [4] and above 3.4 in data set [5].
Regarding `C=CCCCCCCC#CCCCCCCCCCCC1=C(O)C(=C)OC1=O`, the IC50 with Trypanosoma cruzi [1] (setting [12]) was 0.4 µM; in the data set on Trypanosoma cruzi [2] (setting [13]), 23 µM. In data set [3], this molecule had a CC50 at 48 h of 80 µM. Moreover, the results for the selectivity ratio in [4] and in [5] were 200 and 3.5, respectively. Also, the result in the data set with Trypanosoma cruzi [6], in the data set with Trypanosoma cruzi [8], in the data set with Trypanosoma cruzi [10] and in the data set on Trypanosoma cruzi [11] was Active. In addition, in the data set with Trypanosoma cruzi [7], the outcome was inactive. Also, the Activity entry in the data set on Trypanosoma cruzi [9] is reported as “Non-Toxic”.
